Activity, Emax and EC50 data for 3 molecules are collected here from ChEMBL document CHEMBL1811873, “Peroxisome proliferator-activated receptor agonists with phenethylphenylphthalimide skeleton derived from thalidomide-related liver X receptor antagonists: relationship between absolute configuration and subtype selectivity” (Bioorg Med Chem, 2011).

Assay [1] has as its target T1, Oxysterols receptor LXR-alpha (Homo sapiens) (UniProt Q13133).
T1 sequence (whole entry): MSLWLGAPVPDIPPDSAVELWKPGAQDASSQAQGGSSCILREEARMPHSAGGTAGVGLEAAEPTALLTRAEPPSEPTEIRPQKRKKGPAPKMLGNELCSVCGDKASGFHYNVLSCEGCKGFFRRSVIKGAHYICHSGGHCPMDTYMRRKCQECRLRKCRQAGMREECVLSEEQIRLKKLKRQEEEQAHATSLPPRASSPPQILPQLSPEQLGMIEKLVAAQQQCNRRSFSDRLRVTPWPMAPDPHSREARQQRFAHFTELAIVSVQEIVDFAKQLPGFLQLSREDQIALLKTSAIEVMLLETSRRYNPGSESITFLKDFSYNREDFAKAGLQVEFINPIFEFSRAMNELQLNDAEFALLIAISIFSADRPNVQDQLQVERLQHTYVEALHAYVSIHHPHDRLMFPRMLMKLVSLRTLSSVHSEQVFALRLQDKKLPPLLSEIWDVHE
As to the kind of experiment: Antagonist activity at LXR. The assay is classed as functional.

For assay [2], the target named is T2, Peroxisome proliferator-activated receptor alpha (Homo sapiens) (UniProt Q07869).
T2 sequence (whole entry): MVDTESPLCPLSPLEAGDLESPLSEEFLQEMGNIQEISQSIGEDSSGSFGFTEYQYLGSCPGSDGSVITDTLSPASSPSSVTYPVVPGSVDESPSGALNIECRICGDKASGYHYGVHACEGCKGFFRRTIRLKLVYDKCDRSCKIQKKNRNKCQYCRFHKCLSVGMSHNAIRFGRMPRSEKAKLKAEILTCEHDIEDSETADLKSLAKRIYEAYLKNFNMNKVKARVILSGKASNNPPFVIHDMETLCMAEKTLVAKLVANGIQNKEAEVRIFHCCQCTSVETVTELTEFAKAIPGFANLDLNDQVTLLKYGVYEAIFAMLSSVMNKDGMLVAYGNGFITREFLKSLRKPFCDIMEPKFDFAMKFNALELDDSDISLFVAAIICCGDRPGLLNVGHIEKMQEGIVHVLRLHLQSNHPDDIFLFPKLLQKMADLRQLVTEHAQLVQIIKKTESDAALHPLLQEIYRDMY
As to the kind of experiment: Agonist activity at human PPARalpha expressed in HEK293 after 8 hrs by luciferase reporter gene assay relative to fenofibric acid. Type of assay: functional, cell-based. In outline:
(§1)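 GAL4N-hPPAR LBD chimera with TK-MH100x4-LUC reporter in calcium-phosphate-transfected HEK293 (DMEM, 5% FBS), compounds added 8 h post-transfection. Luciferase was normalized to β-galactosidase. Percent efficacy (Emax) was taken at the maximal stimulatory response relative to 10 µM fenofibric acid (PPARα), 100 nM GW501516 (PPARδ) or 10 µM ciglitazone (PPARγ). Triplicate, at least twice.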
(In a reporter assay the amount or activity of a reporter protein is the signal.)

In assay [3] the target is T3, Peroxisome proliferator-activated receptor gamma (Homo sapiens) (UniProt P37231).
T3 sequence (whole entry): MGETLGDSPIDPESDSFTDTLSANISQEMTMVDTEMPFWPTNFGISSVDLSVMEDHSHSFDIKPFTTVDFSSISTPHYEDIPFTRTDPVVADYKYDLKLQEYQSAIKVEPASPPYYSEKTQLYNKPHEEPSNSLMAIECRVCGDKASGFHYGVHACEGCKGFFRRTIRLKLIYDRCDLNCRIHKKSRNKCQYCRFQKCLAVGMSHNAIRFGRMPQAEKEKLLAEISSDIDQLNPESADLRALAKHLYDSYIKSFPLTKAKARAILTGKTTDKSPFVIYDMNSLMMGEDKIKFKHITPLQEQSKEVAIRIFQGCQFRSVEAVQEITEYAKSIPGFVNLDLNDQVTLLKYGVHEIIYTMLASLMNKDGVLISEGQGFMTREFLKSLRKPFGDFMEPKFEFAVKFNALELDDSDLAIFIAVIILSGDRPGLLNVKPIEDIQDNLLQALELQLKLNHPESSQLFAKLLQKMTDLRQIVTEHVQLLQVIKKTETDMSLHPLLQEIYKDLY
As to the kind of experiment: Agonist activity at PPARgamma expressed in HEK293 after 8 hrs by luciferase reporter gene assay relative to ciglitazone. Type of assay: functional, cell-based. In short, it runs like this:
as §1

Assay [4] addresses T4, Peroxisome proliferator-activated receptor gamma (Homo sapiens, UniProt P37231).
T4 sequence (P37231 whole entry): T3 sequence (whole entry)
As to the kind of experiment: Agonist activity at PPARgamma expressed in HEK293 after 8 hrs by luciferase reporter gene assay. Type of assay: functional, cell-based. In short, it runs like this: (§2)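 HEK293 cells grown in DMEM with 5% FBS at 37 °C in 5% CO2 were calcium-phosphate co-transfected with CMX-GAL4N-hPPAR LBD (subtype-specific), TK-MH100x4-LUC reporter and CMX β-galactosidase for normalization. Compounds were added 8 h post-transfection. Luciferase was read by luminometer and β-galactosidase by plate reader. Values are normalized averages; triplicate, repeated at least twice.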

Assay [5] deals with T5, Peroxisome proliferator-activated receptor delta (Homo sapiens) (UniProt Q03181).
T5 sequence (whole entry): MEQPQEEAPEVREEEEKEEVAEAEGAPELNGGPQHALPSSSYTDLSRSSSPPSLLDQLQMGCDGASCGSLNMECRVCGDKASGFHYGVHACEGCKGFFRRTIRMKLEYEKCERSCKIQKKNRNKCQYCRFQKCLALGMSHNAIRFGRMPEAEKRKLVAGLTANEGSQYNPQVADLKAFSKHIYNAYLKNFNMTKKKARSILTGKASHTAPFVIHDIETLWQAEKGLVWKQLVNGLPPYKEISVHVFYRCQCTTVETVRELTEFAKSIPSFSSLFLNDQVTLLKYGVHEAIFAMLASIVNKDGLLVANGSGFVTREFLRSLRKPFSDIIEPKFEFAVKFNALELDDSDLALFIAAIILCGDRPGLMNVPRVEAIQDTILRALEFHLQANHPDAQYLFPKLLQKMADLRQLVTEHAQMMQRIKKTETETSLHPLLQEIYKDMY
As to the kind of experiment: Agonist activity at human PPARdelta expressed in HEK293 after 8 hrs by luciferase reporter gene assay relative to GW501516. Type of assay: functional, cell-based. In short, it runs like this:
as §1

The target of assay [6] is T6, Bile acid receptor (Homo sapiens) (UniProt Q96RI1).
T6 sequence (whole entry): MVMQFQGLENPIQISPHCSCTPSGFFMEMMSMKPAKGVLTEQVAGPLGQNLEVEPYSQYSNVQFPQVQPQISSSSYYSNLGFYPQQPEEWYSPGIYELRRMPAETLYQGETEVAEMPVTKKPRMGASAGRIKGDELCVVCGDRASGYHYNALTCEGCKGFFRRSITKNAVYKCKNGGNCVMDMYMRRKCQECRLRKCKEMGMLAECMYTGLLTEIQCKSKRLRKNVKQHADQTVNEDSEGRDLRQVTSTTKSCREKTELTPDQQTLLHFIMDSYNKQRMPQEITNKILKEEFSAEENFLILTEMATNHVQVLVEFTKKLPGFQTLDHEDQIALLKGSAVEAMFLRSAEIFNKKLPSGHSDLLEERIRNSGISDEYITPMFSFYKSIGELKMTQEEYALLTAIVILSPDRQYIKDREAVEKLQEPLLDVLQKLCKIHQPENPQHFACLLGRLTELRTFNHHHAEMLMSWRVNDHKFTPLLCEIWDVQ
As to the kind of experiment: Agonist activity at FXR transfected in HEK293 cells by luciferase reporter gene assay. Type of assay: functional, cell-based.

The target of assay [7] is T6, Bile acid receptor (Homo sapiens). The assay is described as follows: Antagonist activity at FXR transfected in HEK293 cells by luciferase reporter gene assay. The assay is classed as functional, cell-based.
For assay [8], the target named is T1, Oxysterols receptor LXR-alpha (Homo sapiens). As to the kind of experiment: Agonist activity at LXR. The assay is classed as functional.
The target of assay [9] is T7, Peroxisome proliferator-activated receptor delta (Homo sapiens, UniProt Q03181).
T7 sequence (Q03181 whole entry): T5 sequence (whole entry)
As to the kind of experiment: Agonist activity at PPARdelta expressed in HEK293 after 8 hrs by luciferase reporter gene assay. The assay is classed as functional, cell-based. In short, it runs like this: as §2

The target of assay [10] is T8, Peroxisome proliferator-activated receptor alpha (Homo sapiens, UniProt Q07869).
T8 sequence (Q07869 whole entry): T2 sequence (whole entry)
The assay is described as follows: Agonist activity at human PPARalpha expressed in HEK293 after 8 hrs by luciferase reporter gene assay. Type of assay: functional, cell-based. In short, it runs like this: as §2

pEC50: −log10 of the molar value. Activity calls are given as the source filed them. The calls are words filed in the database; no cut-off is given here.

In general, pEC50 refers to the EC50 on a negative log10 scale, so that one unit is a factor of ten. A lower pEC50 goes with a large EC50.

As to `O=C(O)CCCOc1ccc(CCc2ccc(N3C(=O)c4ccccc4C3=O)cc2)cc1`, the result in assay [1], in assay [6], in assay [7] and in assay [8] was inactive. Further, the values for the Emax in assay [2], in assay [3] and in assay [5] were 0%, 31% and 1%, respectively. The molecule further had a pEC50 in assay [4] of 4.92.

Take `O=C(O)CCc1ccc(CCc2ccc(N3C(=O)c4ccccc4C3=O)cc2)cc1`: the result in [1], in assay [6], in assay [7] and in assay [8] was inactive. For the same molecule, the Emax came out at 53% in assay [2], 7% in assay [3] and 27% in [5]. Moreover, the results for the pEC50 in assay [9] and in assay [10] were 4.89 and 4.96, respectively.

For `O=C(O)COc1ccc(CCc2ccc(N3C(=O)c4ccccc4C3=O)cc2)cc1`, the result in assay [1], in assay [6], in assay [7] and in [8] was inactive. Also, the Emax in [2] is 29%; in assay [3], 6%; in assay [5], 10%. Moreover, the pEC50 was 4.21 in assay [9] and 4.54 in assay [10].
